The source made the active and inactive calls. The calls are words filed in the database; no cut-off is given here.
Legend:
[1] = molecular target: 5-hydroxytryptamine receptor 2A (Homo sapiens, UniProt P28223); assay: Binding affinity to 5-HT2A receptor (unknown origin) incubated for 1 hr by microbeta counting based displacement assay
D(2) dopamine receptor = D(2) dopamine receptor (Homo sapiens, UniProt P14416); assay: Displacement of [3H]-Raclopride from dopamine D2 receptor (unknown origin) incubated for 1 hr by microbeta counting method
In short: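 D2L receptor membranes from cell pellets, homogenized and spun twice at 35 000 g with a 15 min 37°C step between spins. Buffer 50 mM Tris–HCl, 1 mM EDTA, 4 mM MgCl2, 120 mM NaCl, 5 mM KCl, 1.5 mM CaCl2, 0.1% ascorbate. Radioligand [3H]-raclopride. Nonspecific binding defined with 1 μM (+)butaclamol. Incubated 1 h at 37°C, then filtered. Triplicates at 7–8 concentrations (10⁻¹¹–10⁻⁴ M). Ki by Cheng-Prusoff, means of ≥2 experiments.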

[2] = Dissociation constant, pKa of the compound; type: physicochemical
[3] = molecular target: T1, 5-hydroxytryptamine receptor 1A (Homo sapiens) (UniProt P08908); assay: (§1) Displacement of [3H]-8-OH-DPAT from 5-HT1A receptor (unknown origin) incubated for 1 hr by microbeta counting method
T1 sequence (whole entry): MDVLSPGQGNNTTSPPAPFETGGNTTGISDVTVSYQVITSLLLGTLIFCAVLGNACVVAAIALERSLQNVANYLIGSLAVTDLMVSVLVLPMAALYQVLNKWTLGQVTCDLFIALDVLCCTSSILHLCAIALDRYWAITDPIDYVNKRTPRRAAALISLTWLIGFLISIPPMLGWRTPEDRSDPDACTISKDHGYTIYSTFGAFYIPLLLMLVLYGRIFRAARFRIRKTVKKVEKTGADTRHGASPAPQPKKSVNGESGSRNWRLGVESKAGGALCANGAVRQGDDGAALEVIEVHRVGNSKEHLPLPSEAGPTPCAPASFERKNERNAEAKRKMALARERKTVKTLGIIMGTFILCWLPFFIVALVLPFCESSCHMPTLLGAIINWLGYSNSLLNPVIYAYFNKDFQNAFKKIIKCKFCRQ
In short: (§2)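 Membranes prepared from cell pellets by homogenization and two 35 000 g spins with a 15 min 37°C step between them. Buffer 50 mM Tris–HCl, 0.1 mM EDTA, 4 mM MgCl2, 10 μM pargyline, 0.1% ascorbate. Radioligand 1.5 nM [3H]-8-OH-DPAT. Nonspecific binding defined with 10 μM 5-HT. Incubated 1 h at room temperature, then filtered. Triplicates at 7–8 concentrations (10⁻¹¹–10⁻⁴ M). Ki by Cheng-Prusoff, means of ≥2 experiments.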

[4] = molecular target: 5-hydroxytryptamine receptor 7 (Homo sapiens) (UniProt P34969); assay: Displacement of [3H]-5-CT from 5-HT7b receptor (unknown origin) incubated for 1 hr by microbeta counting method
In short: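 Membranes from thawed cell pellets, homogenized and centrifuged twice at 35 000 g (20 min, 4°C) with a 15 min 37°C incubation between spins. Buffer 50 mM Tris–HCl, 4 mM MgCl2, 10 μM pargyline, 0.1% ascorbate. Radioligand 0.6 nM [3H]-5-CT. Nonspecific binding defined with 10 μM 5-HT. Incubated 1 h at 37°C, ended by rapid filtration. Triplicates at 7–8 concentrations (10⁻¹¹–10⁻⁴ M). Ki by Cheng-Prusoff, means of ≥2 experiments.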

[5] = molecular target: 5-hydroxytryptamine receptor 6 (Homo sapiens, UniProt P50406); assay: Displacement of [3H]-LSD from human 5-HT6 receptor incubated for 1 hr by microbeta counting method
In short: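 Human receptor membranes from homogenized cell pellets, centrifuged twice at 35 000 g with a 15 min 37°C incubation between spins. Buffer 50 mM Tris–HCl, 0.5 mM EDTA, 4 mM MgCl2. Radioligand 2 nM [3H]-LSD. Nonspecific binding defined with 10 μM methiothepine. Incubated 1 h at 37°C, ended by filtration. Triplicates at 7–8 concentrations (10⁻¹¹–10⁻⁴ M). Ki by Cheng-Prusoff, means of ≥2 experiments.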

[6] = molecular target: T2, 5-hydroxytryptamine receptor 1A (Homo sapiens, UniProt P08908); assay: as §1; in short: as §2
T2 sequence (P08908 whole entry): T1 sequence (whole entry)

5-hydroxytryptamine receptor 6, sequence (P50406 whole entry): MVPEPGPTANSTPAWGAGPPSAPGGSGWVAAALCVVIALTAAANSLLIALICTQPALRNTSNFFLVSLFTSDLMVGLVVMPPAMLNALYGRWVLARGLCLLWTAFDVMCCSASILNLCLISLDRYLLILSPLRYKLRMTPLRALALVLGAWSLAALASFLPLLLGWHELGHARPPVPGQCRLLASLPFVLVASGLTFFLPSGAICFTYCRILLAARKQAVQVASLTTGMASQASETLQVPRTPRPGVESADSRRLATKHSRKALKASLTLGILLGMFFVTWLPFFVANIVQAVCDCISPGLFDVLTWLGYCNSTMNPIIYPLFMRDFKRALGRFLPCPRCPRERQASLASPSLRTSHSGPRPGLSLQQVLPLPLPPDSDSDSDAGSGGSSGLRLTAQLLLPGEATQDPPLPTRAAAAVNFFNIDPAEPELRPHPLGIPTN
D(2) dopamine receptor, sequence (P14416 whole entry): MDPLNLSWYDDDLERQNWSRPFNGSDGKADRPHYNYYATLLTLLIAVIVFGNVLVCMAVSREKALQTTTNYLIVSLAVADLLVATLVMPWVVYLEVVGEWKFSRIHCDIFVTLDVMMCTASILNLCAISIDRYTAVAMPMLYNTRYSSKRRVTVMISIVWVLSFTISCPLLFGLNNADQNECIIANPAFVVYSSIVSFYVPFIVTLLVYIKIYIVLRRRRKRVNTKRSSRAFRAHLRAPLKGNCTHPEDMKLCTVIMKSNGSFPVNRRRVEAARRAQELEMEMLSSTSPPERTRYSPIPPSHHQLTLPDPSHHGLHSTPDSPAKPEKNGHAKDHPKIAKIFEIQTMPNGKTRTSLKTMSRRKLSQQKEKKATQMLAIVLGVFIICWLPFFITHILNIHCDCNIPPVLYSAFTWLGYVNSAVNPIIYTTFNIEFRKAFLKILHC
5-hydroxytryptamine receptor 2A, sequence (P28223 whole entry): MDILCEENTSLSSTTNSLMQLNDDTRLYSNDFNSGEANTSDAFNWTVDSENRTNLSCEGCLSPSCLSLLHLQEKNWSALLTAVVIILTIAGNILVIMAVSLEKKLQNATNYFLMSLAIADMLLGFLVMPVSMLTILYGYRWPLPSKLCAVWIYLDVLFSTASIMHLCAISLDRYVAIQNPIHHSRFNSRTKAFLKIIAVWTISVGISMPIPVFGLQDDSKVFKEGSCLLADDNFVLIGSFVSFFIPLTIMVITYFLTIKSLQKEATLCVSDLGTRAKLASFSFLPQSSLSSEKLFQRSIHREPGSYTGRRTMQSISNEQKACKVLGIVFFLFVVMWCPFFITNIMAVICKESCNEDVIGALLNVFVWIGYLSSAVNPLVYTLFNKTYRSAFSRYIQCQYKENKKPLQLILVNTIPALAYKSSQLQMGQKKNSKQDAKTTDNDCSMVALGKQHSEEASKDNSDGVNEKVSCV
5-hydroxytryptamine receptor 7 (Homo sapiens), sequence (P34969 whole entry): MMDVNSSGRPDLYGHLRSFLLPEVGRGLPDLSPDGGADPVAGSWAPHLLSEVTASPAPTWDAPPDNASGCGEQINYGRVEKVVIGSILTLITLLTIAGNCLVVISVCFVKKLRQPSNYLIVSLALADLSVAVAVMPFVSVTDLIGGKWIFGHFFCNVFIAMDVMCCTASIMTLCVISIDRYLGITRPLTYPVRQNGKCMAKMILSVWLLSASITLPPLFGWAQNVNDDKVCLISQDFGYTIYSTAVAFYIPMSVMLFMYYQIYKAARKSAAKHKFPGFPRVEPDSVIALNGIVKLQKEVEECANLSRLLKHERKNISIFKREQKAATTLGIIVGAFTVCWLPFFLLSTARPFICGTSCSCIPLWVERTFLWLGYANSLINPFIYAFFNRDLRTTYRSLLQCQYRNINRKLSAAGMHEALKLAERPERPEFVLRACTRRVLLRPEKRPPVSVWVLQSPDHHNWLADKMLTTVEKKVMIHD

Structure (SMILES)	pKa [2]	Ki [5] [nM]	also measured
O=S(=O)(c1ccccc1)n1ccc2ccc(-c3ccncc3)cc21	4.9	38	Activity [1]: inactive; Activity (D(2) dopamine receptor): inactive; Activity [3]: inactive; Activity [4]: inactive
O=S(=O)(c1ccccc1)n1cc(N2CCCCC2)c2ccccc21	4.5	219	–
CN1CCN(c2cccc3c2ccn3S(=O)(=O)c2ccccc2)CC1	7.3	–	Ki [1]: 41 nM; Ki [6]: 164 nM
O=S(=O)(c1ccccc1)n1ccc2c(-c3ccccc3)cccc21	–	162	–
c1ccc(Cn2ccc3ccc(-c4ccncc4)cc32)cc1	–	3260	–
CN1CCN(c2cn(S(=O)(=O)c3ccccc3)c3ccccc23)CC1	7.4	–	–
CC(=O)N1CCN(c2cn(S(=O)(=O)c3ccccc3)c3ccccc23)CC1	0.6	97	–
CN(C)c1cccc2c1ccn2S(=O)(=O)C1CCCCC1	–	4890	–
O=S(=O)(c1ccccc1)n1cc(N2CCN(CC(F)(F)F)CC2)c2ccccc21	3.6	2030	–
CC(=O)N1CCN(c2ccc3ccn(S(=O)(=O)c4ccccc4)c3c2)CC1	-0.4	97	–
CN(C)c1cccc2c1ccn2S(=O)(=O)c1ccccc1	5	65	Activity [1]: inactive; Activity (D(2) dopamine receptor): inactive; Activity [3]: inactive; Activity [4]: inactive
CN(C)c1ccc2ccn(S(=O)(=O)c3ccccc3)c2c1	-0.3	211	–
CN(C)c1cccc2c1ccn2S(C)(=O)=O	–	4720	–
CN1CCN(c2ccc3c(ccn3S(=O)(=O)c3ccccc3)c2)CC1	7.4	27	–
O=S(=O)(c1ccccc1)n1ccc2cc(-c3ccncc3)ccc21	4.5	409	–
O=S(=O)(c1ccccc1)n1cc(-c2ccccc2)c2ccccc21	–	146	–
O=S(=O)(c1ccccc1)n1ccc2c(O)cccc21	–	108	–
CC(=O)N1CCN(c2ccc3c(ccn3S(=O)(=O)c3ccccc3)c2)CC1	0.9	4850	–
CS(=O)(=O)n1ccc2ccc(-c3ccncc3)cc21	–	4050	–

Continued by falling Ki [5], values first:

pKa [2]	Ki [5] [nM]	Structure (SMILES)	also measured
–	49900	CCCCS(=O)(=O)n1ccc2c(N(C)C)cccc21	–
–	39100	CN(C)c1cccc2c1ccn2S(=O)(=O)N1CCCCC1	–
3.4	5250	O=S(=O)(c1ccccc1)n1ccc2cc(N3CCN(CC(F)(F)F)CC3)ccc21	–
–	2560	CN(C)c1cccc2c1ccn2Cc1ccccc1	–
–	2180	O=S(=O)(C1CCCCC1)n1ccc2ccc(-c3ccncc3)cc21	–
3.9	1740	O=S(=O)(c1ccccc1)n1ccc2c(N3CCN(CC(F)(F)F)CC3)cccc21	–
–	1660	O=S(=O)(N1CCCCC1)n1ccc2ccc(-c3ccncc3)cc21	–
4.9	1510	O=S(=O)(c1ccccc1)n1ccc2c(-c3ccncc3)cccc21	–
3.6	1200	O=S(=O)(c1ccccc1)n1ccc2ccc(N3CCN(CC(F)(F)F)CC3)cc21	–
–	1150	CCCCS(=O)(=O)n1ccc2ccc(-c3ccncc3)cc21	–
0.8	714	CC(=O)N1CCN(c2cccc3c2ccn3S(=O)(=O)c2ccccc2)CC1	–
–	558	O=S(=O)(c1ccccc1)n1ccc2cc(-c3ccccc3)ccc21	–
4.2	474	CN(C)c1cn(S(=O)(=O)c2ccccc2)c2ccccc12	–
-0.4	403	O=S(=O)(c1ccccc1)n1ccc2ccc(N3CCCCC3)cc21	–
1.9	360	O=S(=O)(c1ccccc1)n1ccc2cc(N3CCCCC3)ccc21	–
–	262	COc1cccc2c1ccn2S(=O)(=O)c1ccccc1	–
–	178	O=S(=O)(c1ccccc1)n1ccc2ccc(-c3ccccc3)cc21	–
–	159	O=S(=O)(c1ccccc1)n1ccc2ccccc21	–
5.4	128	O=S(=O)(c1ccccc1)n1ccc2c(N3CCCCC3)cccc21	–
–	127	COc1ccc2c(ccn2S(=O)(=O)c2ccccc2)c1	–
5	124	O=S(=O)(c1ccccc1)n1cc(-c2ccncc2)c2ccccc21	–
3.3	82	CN(C)c1ccc2c(ccn2S(=O)(=O)c2ccccc2)c1	–
8.2	9	CN1CCN(c2ccc3ccn(S(=O)(=O)c4ccccc4)c3c2)CC1	Ki (D(2) dopamine receptor): 241 nM; Ki [6]: 247 nM

— ChEMBL document CHEMBL4732129, “Rationally designed N-phenylsulfonylindoles as a tool for the analysis of the non-basic 5-HTR ligands binding mode” (Eur J Med Chem, 2021)
